# Measured values from ChEMBL document CHEMBL2311397, “Design and synthesis of cyclopropylamide analogues of combretastatin-A4 as novel microtubule-stabilizing agents” (J Med Chem, 2013).
# Active and inactive are the calls of the source. No cut-off for these calls is given here.
# Experiments:
# A549 [1] = experiment: Induction of apoptosis in human A549 cells assessed as late apoptotic cells at 5 uM after 24 hrs by annexin V-FITC/propidium iodide staining-based flow cytometry (reference value: 1.02%); format: functional
# Tubulin (Homo sapiens) = Tubulin (Homo sapiens) (UniProt P68371+Q9H4B7+P0DPH7+P68366+Q13509+Q71U36+P04350+Q3ZCM7+P07437+P68363+Q9BQE3+Q6PEY2+Q13885+Q9BVA1+Q9BUF5); experiment: Activation of tubulin (unknown origin) polymerization at 10 uM; format: protein-complex assay
# Outline: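 Purified brain tubulin (kit), final 3.0 mg/mL, in 80.0 mM PIPES sesquisodium pH 6.9, 2.0 mM MgCl2, 0.5 mM EGTA, 1 mM GTP, 10.2% glycerol; components prewarmed to 37 °C, reaction started by adding tubulin. A340 read each minute for 1 h. Single-point % stimulation used 10 μM compound; EC50 from 3.75, 7.5, 15, 30, 60 μM.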
# A549 [2] = experiment: Cell cycle arrest in human A549 cells assessed as accumulation at G2/M phase at 5 uM after 24 hrs by propidium iodide staining-based flow cytometry (reference value: 2.78 %); format: functional
# A549 [3] = experiment: Antimitotic activity against human A549 cells assessed as cell mitotic arrest at 5 uM after 22 hrs by DAPI/FITC staining-based laser fluorescence confocal microscopic analysis (reference value: 1.1 %); format: functional
# A549 [4] = experiment: Antimitotic activity against human A549 cells assessed as cell mitotic arrest at 10 uM after 22 hrs by DAPI/FITC staining-based laser fluorescence confocal microscopic analysis (reference value: 1.1 %); format: functional
# [5] = Cytotoxicity against human QGY cells after 48 hrs by MTT assay; format: functional, cell-based; settings: Homo sapiens, QGY, 48 h
# Outline: (§1)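 Log-phase cells (40000–50000 cells/mL) grown in DMEM with 10% fetal calf serum (5% CO2, 37 °C) and exposed 48 h to five concentrations, 3–5 replicates. Read-out was MTT with absorbance at 570 nm; IC50 reported as mean ± SD of three independent experiments. Resistant A549 and HeLa sublines were made by stepwise paclitaxel selection; resistance index = IC50(resistant)/IC50(sensitive).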
# A549 [6] = experiment: Cell cycle arrest in human A549 cells assessed as accumulation at G2/M phase at 0.1 uM after 24 hrs by propidium iodide staining-based flow cytometry (reference value: 2.78 %); format: functional
# A549 [7] = experiment: Cell cycle arrest in human A549 cells assessed as accumulation at S phase at 5 uM after 24 hrs by propidium iodide staining-based flow cytometry (reference value: 9.12 %); format: functional
# A549 [8] = experiment: Resistance index, ratio of IC50 for paclitaxel-resistant human A549 cells to IC50 for paclitaxel-sensitive human A549 cells; format: functional; outline: as §1
# HeLa = experiment: Cytotoxicity against paclitaxel-resistant human HeLa cells after 48 hrs by MTT assay; format: functional, cell-based; outline: as §1
# A549 [9] = experiment: Cell cycle arrest in human A549 cells assessed as accumulation at S phase at 10 uM after 24 hrs by propidium iodide staining-based flow cytometry (reference value: 9.12 %); format: functional
# A549 [10] = experiment: Cell cycle arrest in human A549 cells assessed as accumulation at G1 phase at 10 uM after 24 hrs by propidium iodide staining-based flow cytometry (reference value: 87.56 %); format: functional
# A549 [11] = experiment: Cell cycle arrest in human A549 cells assessed as accumulation at G2/M phase at 1 uM after 24 hrs by propidium iodide staining-based flow cytometry (reference value: 2.78 %); format: functional
# A549 [12] = experiment: Induction of apoptosis in human A549 cells assessed as viable cells at 5 uM after 24 hrs by annexin V-FITC/propidium iodide staining-based flow cytometry (reference value: 94.08%); format: functional; settings: A549, 24 h, read-out: Activity
# A549 [13] = experiment: Effect on chromosomal alteration in human A549 cells at 10 uM after 22 hrs by DAPI/FITC staining-based laser fluorescence confocal microscopic analysis; format: functional, cell-based
# Outline: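 Confocal imaging of A549 cells exposed for 22 h to compound or vehicle (0.2% DMSO final), added at 70% confluency after overnight growth. Fixation followed by 0.5% Triton X-100 permeabilization and 10% goat serum blocking; tubulin stained with FITC anti-α-tubulin (1:100, 2 h, 37 °C), nuclei counterstained with DAPI. Wide-field images taken at 10–15 random slide locations.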
# A549 [14] = experiment: Cytotoxicity against paclitaxel-resistant human A549 cells after 48 hrs by MTT assay; format: functional, cell-based; settings: A549, 48 h; outline: as §1
# A549 [15] = experiment: Induction of apoptosis in human A549 cells assessed as early apoptotic cells at 1 uM after 24 hrs by annexin V-FITC/propidium iodide staining-based flow cytometry (reference value: 0.73 %); format: functional
# A549 [16] = experiment: Induction of apoptosis in human A549 cells assessed as necrotic cells at 5 uM after 24 hrs by annexin V-FITC/propidium iodide staining-based flow cytometry (reference value: 2.76%); format: functional
# A549 [17] = experiment: Antimitotic activity against human A549 cells assessed as cell mitotic arrest at 1 uM after 22 hrs by DAPI/FITC staining-based laser fluorescence confocal microscopic analysis (reference value: 1.1 %); format: functional
# A549 [18] = experiment: Induction of apoptosis in human A549 cells assessed as late apoptotic cells at 1 uM after 24 hrs by annexin V-FITC/propidium iodide staining-based flow cytometry (reference value: 1.02%); format: functional
smiles,measurement,setting,value
COc1cc([C@@H]2C[C@]2(CO)C(=O)Nc2ccccc2Cl)cc(OC)c1OC,Activity,A549 [1],1.36%
same,Activity,Tubulin (Homo sapiens),24.3%
same,Activity,A549 [2],60.85%
same,Activity,A549 [3],53.1%
same,Activity,A549 [4],78.8%
same,IC50,[5],15.7 µM
same,Activity,A549 [6],12.53%
same,Activity,A549 [7],10.81%
same,Ratio IC50,A549 [8],1.2
same,IC50,HeLa,10.7 µM
same,Activity,A549 [9],10.29%
same,Activity,A549 [10],9.85%
same,Activity,A549 [11],51.68%
same,viability at 5 µM,A549 [12],59%
same,Activity,A549 [13],Active
same,IC50,A549 [14],5.3 µM
same,Activity,A549 [15],15.57%
same,Activity,A549 [16],2.04%
same,Activity,A549 [17],37.4%
same,Activity,A549 [18],2.82%
